Here are results for 8 compounds from ChEMBL document CHEMBL1142625, “Antifungal substances against pathogenic fungi, talaroconvolutins, from talaromyces convolutus” (J Nat Prod, 2000).

The test system of test [1] is Cryptococcus neoformans. Description: Antifungal activity against Cryptococcus neoformans (Sanfelice) Vuillemin ATCC 90112 assessed as diameter of inhibition zone at 1 ug/disk after 48 to 72 hrs by paper disk assay. The format is functional. The method in brief: (§1)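 Compound was absorbed onto 8 mm paper disks and the disks were placed on assay plates seeded with the test fungus. Plates contained Sabouraud's glucose broth agar and were incubated at 25 °C. After 48–72 h, the diameter of the inhibition zone was recorded in mm.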

For test [2], the system named is Cryptococcus neoformans. The test can be described thus: Antifungal activity against Cryptococcus neoformans (Sanfelice) Vuillemin ATCC 90112 assessed as diameter of inhibition zone at 5 ug/disk after 48 to 72 hrs by paper disk assay. The format is functional. The method in brief:
as §1

The test system of test [3] is Cryptococcus neoformans. The test can be described thus: Antifungal activity against Cryptococcus neoformans (Sanfelice) Vuillemin ATCC 90112 assessed as diameter of inhibition zone at 20 ug/disk after 48 to 72 hrs by paper disk assay. Type of test: functional. The method in brief:
as §1

For test [4], the system named is Cryptococcus neoformans. The test can be described thus: Antifungal activity against Cryptococcus neoformans (Sanfelice) Vuillemin ATCC 90112 assessed as diameter of inhibition zone at 100 ug/disk after 48 to 72 hrs by paper disk assay. Type of test: functional. The method in brief:
as §1

The subject of test [5] is Cryptococcus neoformans. Description: Antifungal activity against Cryptococcus neoformans (Sanfelice) Vuillemin ATCC 90112 assessed as diameter of inhibition zone upto 100 ug/disk after 48 to 72 hrs by paper disk assay. The format is functional, organism-based. A digest of the protocol:
as §1

Test [6] deals with Candida albicans. Description: Antifungal activity against Candida albicans 7N assessed as diameter of inhibition zone upto 100 ug/disk after 48 to 72 hrs by paper disk assay. The format is functional, organism-based. A digest of the protocol:
as §1

Test [7] relates to Aspergillus fumigatus. The test can be described thus: Antifungal activity against Aspergillus fumigatus Fresenius 167 assessed as diameter of inhibition zone upto 100 ug/disk after 48 to 72 hrs by paper disk assay. Type of test: functional, organism-based. A digest of the protocol:
as §1

Test [8] deals with Aspergillus niger. The test can be described thus: Antifungal activity against Aspergillus niger Van Tieghem H7160B assessed as diameter of inhibition zone upto 100 ug/disk after 48 to 72 hrs by paper disk assay. Type of test: functional, organism-based. The method in brief: as §1
In test [9] the test system is Aspergillus fumigatus. The test can be described thus: Antifungal activity against Aspergillus fumigatus Fresenius 167 assessed as diameter of inhibition zone at 1 ug/disk after 48 to 72 hrs by paper disk assay. Type of test: functional. To be noted: for zone of inhibition at 1 µg/disc: read-out: IZ. A digest of the protocol: as §1
Test [10] deals with Aspergillus niger. The test can be described thus: Antifungal activity against Aspergillus niger Van Tieghem H7160B assessed as diameter of inhibition zone at 1 ug/disk after 48 to 72 hrs by paper disk assay. Type of test: functional. A digest of the protocol:
as §1

The test system of test [11] is Aspergillus niger. The test can be described thus: Antifungal activity against Aspergillus niger Van Tieghem H7160B assessed as diameter of inhibition zone at 5 ug/disk after 48 to 72 hrs by paper disk assay. Type of test: functional. The following applies: for zone of inhibition at 5 µg/disc: Aspergillus niger, Van Tieghem, read-out: IZ. A digest of the protocol: as §1

The subject of test [12] is Candida albicans. Description: Antifungal activity against Candida albicans 7N assessed as diameter of inhibition zone at 1 ug/disk after 48 to 72 hrs by paper disk assay. Type of test: functional. The following applies: for zone of inhibition at 1 µg/disc: Candida albicans, read-out: IZ. A digest of the protocol: as §1
The subject of test [13] is Aspergillus niger. The test can be described thus: Antifungal activity against Aspergillus niger Van Tieghem H7160B assessed as diameter of inhibition zone at 20 ug/disk after 48 to 72 hrs by paper disk assay. Type of test: functional. The following applies: for zone of inhibition at 20 µg/disc: Aspergillus niger, Van Tieghem, read-out: IZ. The method in brief:
as §1

In test [14] the test system is Aspergillus fumigatus. Description: Antifungal activity against Aspergillus fumigatus Fresenius 167 assessed as diameter of inhibition zone at 100 ug/disk after 48 to 72 hrs by paper disk assay. Type of test: functional. To be noted: for zone of inhibition at 100 µg/disc: Aspergillus fumigatus, read-out: IZ. The method in brief:
as §1

Test [15] concerns Aspergillus niger. Description: Antifungal activity against Aspergillus niger Van Tieghem H7160B assessed as diameter of inhibition zone at 100 ug/disk after 48 to 72 hrs by paper disk assay. Type of test: functional. The following applies: for zone of inhibition at 100 µg/disc: Aspergillus niger, Van Tieghem, read-out: IZ. The method in brief: as §1
In test [16] the test system is Candida albicans. The test can be described thus: Antifungal activity against Candida albicans 7N assessed as diameter of inhibition zone at 100 ug/disk after 48 to 72 hrs by paper disk assay. Type of test: functional. To be noted: for zone of inhibition at 100 µg/disc: Candida albicans, read-out: IZ. A digest of the protocol:
as §1

Test [17] has as its system Candida albicans. The test can be described thus: Antifungal activity against Candida albicans 7N assessed as diameter of inhibition zone at 5 ug/disk after 48 to 72 hrs by paper disk assay. The format is functional. The following applies: for zone of inhibition at 5 µg/disc: Candida albicans, read-out: IZ. A digest of the protocol: as §1
In test [18] the test system is Candida albicans. The test can be described thus: Antifungal activity against Candida albicans 7N assessed as diameter of inhibition zone at 20 ug/disk after 48 to 72 hrs by paper disk assay. Type of test: functional. The following applies: for zone of inhibition at 20 µg/disc: Candida albicans, read-out: IZ. A digest of the protocol:
as §1

Test [19] deals with Aspergillus fumigatus. Description: Antifungal activity against Aspergillus fumigatus Fresenius 167 assessed as diameter of inhibition zone at 5 ug/disk after 48 to 72 hrs by paper disk assay. The format is functional. To be noted: for zone of inhibition at 5 µg/disc: Aspergillus fumigatus, read-out: IZ. The method in brief:
as §1

The test system of test [20] is Aspergillus fumigatus. The test can be described thus: Antifungal activity against Aspergillus fumigatus Fresenius 167 assessed as diameter of inhibition zone at 20 ug/disk after 48 to 72 hrs by paper disk assay. The format is functional. To be noted: for zone of inhibition at 20 µg/disc: Aspergillus fumigatus, read-out: IZ. A digest of the protocol:
as §1

The structures appear in SMILES notation. Active and inactive are the calls of the source. No cut-off for these calls is given here.

`CCC(C)/C=C(\C)[C@H]1C(C)=C[C@@]2(C)C[C@@H](C)CC[C@@H]2[C@H]1C(=O)C1=CC(O)(Cc2ccc(O)cc2)NC1=O` (stereo in doubt; 5): the result in the test with Cryptococcus neoformans [1], in the test with Cryptococcus neoformans [2], in the test on Cryptococcus neoformans [3] and in the test with Cryptococcus neoformans [4] was inactive.

With `CCC(C)/C=C(\C)[C@H]1C(C)=C[C@@]2(C)C[C@@H](C)CC[C@@H]2[C@H]1C(=O)C1C(=O)NC2(Cc3ccc(O)cc3)OC(C)(C)OC12` (some centres undefined), the result in the test with Cryptococcus neoformans [5], in the test with Candida albicans [6], in the test with Aspergillus fumigatus [7] and in the test on Aspergillus niger [8] was inactive.

With `CCC(C)/C=C(\C)[C@H]1C(C)=C[C@@]2(C)C[C@@H](C)CC[C@@H]2[C@H]1C(=O)C1=CC(O)(Cc2ccc(O)cc2)NC1=O` (stereo in doubt; 2), the result in the test with Cryptococcus neoformans [5], with Cryptococcus neoformans [1], with Cryptococcus neoformans [2], with Aspergillus fumigatus [9], in the test on Cryptococcus neoformans [3] and in the test with Cryptococcus neoformans [4] was inactive. In the test with Aspergillus niger [10], the result was inactive.

Turning to `CCC(C)/C=C(\C)[C@H]1C(C)=C[C@@]2(C)C[C@@H](C)CC[C@@H]2[C@H]1C(=O)C1=CC(O)(Cc2ccc(O)cc2)NC1=O` (stereo in doubt; 2) [TALAROCONVOLUTIN B], the values for the zone of inhibition at 5 µg/disc with Aspergillus niger [11], in the test on Candida albicans [17] and with Aspergillus fumigatus [19] were 9 mm, 13 mm and 10 mm, respectively. In the test with Candida albicans [12], the zone of inhibition at 1 µg/disc turned out to be 11 mm. In addition, the zone of inhibition at 20 µg/disc was determined as 10 mm in the test with Aspergillus niger [13], 14 mm with Candida albicans [18] and 11 mm in the test with Aspergillus fumigatus [20]. The values for the zone of inhibition at 100 µg/disc in the test on Aspergillus fumigatus [14], with Aspergillus niger [15] and in the test with Candida albicans [16] were 12 mm, 11 mm and 15 mm, respectively.

On to `CCOC1C(C(=O)[C@H]2[C@@H](/C(C)=C/C(C)CC)C(C)=C[C@@]3(C)C[C@@H](C)CC[C@H]23)C(=O)NC1(O)Cc1ccc(O)cc1` (some centres undefined) [TALAROCONVOLUTIN C], for which the outcome in the test with Aspergillus niger [11], with Cryptococcus neoformans [5], in the test with Cryptococcus neoformans [1], in the test with Candida albicans [12], in the test on Cryptococcus neoformans [2] and with Aspergillus fumigatus [9] was inactive. For the same compound, the outcome with Cryptococcus neoformans [3], with Candida albicans [17], in the test on Aspergillus fumigatus [19] and with Cryptococcus neoformans [4] was inactive. Moreover, the results for the zone of inhibition at 20 µg/disc with Aspergillus niger [13], with Candida albicans [18] and in the test with Aspergillus fumigatus [20] were 10 mm, 10 mm and 11 mm, respectively. Moreover, the zone of inhibition at 100 µg/disc in the test with Aspergillus fumigatus [14], in the test with Aspergillus niger [15] and with Candida albicans [16] was 11 mm in each case. Also, the “inhibition zone (IZ)” value in the test on Aspergillus niger [10] is “inactive”.

Turning to `CCC(C)/C=C(\C)[C@H]1C(C)=C[C@@]2(C)C[C@@H](C)CC[C@@H]2[C@H]1C(=O)C1=CC(O)(Cc2ccc(O)cc2)NC1=O` (stereo in doubt; 5) [TALAROCONVOLUTIN B], the “inhibition zone (IZ)” value turned out to be 13 mm in the test with Aspergillus niger [11]; 15 mm with Candida albicans [12]; 15 mm with Aspergillus niger [13]; 17 mm with Aspergillus fumigatus [14]; 16 mm with Aspergillus niger [15]; 20 mm with Candida albicans [16]. For the same compound, the “inhibition zone (IZ)” value with Candida albicans [17] turned out to be 17 mm; in the test on Candida albicans [18], 18 mm; with Aspergillus fumigatus [19], 14 mm; in the test on Aspergillus fumigatus [20], 15 mm. Also, the zone of inhibition at 1 µg/disc with Aspergillus fumigatus [9] was found to be 11 mm. Also, in the test on Aspergillus niger [10], the Activity was found to be 11 mm.

Regarding `CCC(C)/C=C(\C)[C@H]1C(C)=C[C@@]2(C)C[C@@H](C)CC[C@@H]2[C@H]1C(=O)C1=C/C(=C/c2ccc(O)cc2)NC1=O` (some centres undefined), the result in the test on Cryptococcus neoformans [5], with Candida albicans [6], in the test with Aspergillus fumigatus [7] and with Aspergillus niger [8] was inactive.

Take `C[C@@H]1[C@H](O)[C@@H](C)/C=C/C=C/C=C/C=C/C=C/C=C/C=C/[C@H](O[C@@H]2O[C@H](C)[C@@H](O)[C@H](N)[C@@H]2O)C[C@@H]2O[C@](O)(C[C@@H](O)C[C@@H](O)[C@H](O)CC[C@@H](O)C[C@@H](O)CC(=O)O[C@H]1C)C[C@H](O)[C@H]2C(=O)O` [AMPHOTERICIN B]: the zone of inhibition at 5 µg/disc was found to be 20 mm with Aspergillus niger [11], 13 mm in the test with Cryptococcus neoformans [2] (read-out: IZ), 18 mm in the test on Candida albicans [17] and 12 mm with Aspergillus fumigatus [19]. Further, the zone of inhibition at 1 µg/disc in the test on Cryptococcus neoformans [1] (read-out: IZ) worked out at 11 mm; in the test with Candida albicans [12] it was 15 mm; with Aspergillus fumigatus [9], 10 mm; in the test on Aspergillus niger [10] (Aspergillus niger, Van Tieghem, read-out: IZ), 16 mm. The zone of inhibition at 20 µg/disc in the test with Aspergillus niger [13] worked out at 24 mm; with Cryptococcus neoformans [3] (read-out: IZ), 16 mm; in the test with Candida albicans [18] it was 20 mm; in the test on Aspergillus fumigatus [20] it was 14 mm. Also, the zone of inhibition at 100 µg/disc in the test with Aspergillus fumigatus [14] worked out at 17 mm; in the test on Aspergillus niger [15], 25 mm; in the test with Candida albicans [16], 20 mm; in the test with Cryptococcus neoformans [4] (read-out: IZ) it was 19 mm.
